ChEMBL document CHEMBL3804829, “Two New Faces of Amifostine: Protector from DNA Damage in Normal Cells and Inhibitor of DNA Repair in Cancer Cells” (J Med Chem, 2016)
Calls of active or inactive are those of the source.

Assays:
[1] = Prodrug conversion in human NHDF cells assessed as ALP-mediated WR-1065 formation at 4 mM after 20 to 75 mins by LC-MS/MS analysis; format: ADME, cell-based; conditions: 4000 µM
[2] = test system: NHDF; assay: Induction of DNA DSB repair in gamma irradiated human NHDF at 4 mM preincubated for 15 mins followed by gamma irradiation measured after 60 to 120 mins by neutral comet assay; format: functional, cell-based
[3] = test system: MCF7; assay: Induction of DNA damage in gamma irradiated human MCF7 cells assessed as increase in median number of […]/53BP1 foci per nucleus at 4 mM preincubated for 15 mins followed by gamma irradiation measured after 60 to 120 mins by confocal fluorescence microscopic analysis; format: functional, cell-based
How it was run: (§1)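 NHDF fibroblasts or MCF7 cells, with or without 4 mM amifostine added 15 min before 1 Gy γ-irradiation. Sampled at 5, 60 and 120 min post-irradiation and fixed in paraformaldehyde to keep nuclei 3D-intact. γH2AX and 53BP1 were immunodetected and imaged by high-resolution confocal microscopy. A DSB was scored only as a γH2AX focus colocalizing with 53BP1 above a minimum size set for each time point. Read-out: median foci per nucleus.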

[4] = test system: NHDF; assay: Induction of DNA DSB repair in gamma irradiated human NHDF assessed as decrease in median number of […]/53BP1 foci per nucleus at 4 mM preincubated for 15 mins followed by gamma irradiation measured after 60 mins by confocal fluorescence microscopic analysis relative to 5 mins postirradiation; format: functional; parameters: scale not given: the % may be the effect or the level left
How it was run: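 NHDF fibroblasts, with or without 4 mM amifostine 15 min before 1 Gy γ-rays, fixed in paraformaldehyde (3D-preserved). γH2AX foci colocalizing with 53BP1 and above a size threshold set per time point were counted by high-resolution confocal microscopy. Repair efficiency was taken as the median DSBs per nucleus at 5 min minus that at 60 min post-irradiation.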

[5] = test system: MCF7; assay: Reduction of DNA DSB repair in gamma irradiated human MCF7 cells assessed as median number of […]/53BP1 foci per nucleus at 4 mM preincubated for 15 mins followed by gamma irradiation measured after 60 mins by confocal fluorescence microscopic analysis relative to control; format: functional; parameters: scale not given: the % may be the effect or the level left; how it was run: as §1
[6] = test system: MCF7; assay: Reduction of DNA DSB repair in gamma irradiated human MCF7 cells at 4 mM preincubated for 15 mins followed by gamma irradiation measured after 60 to 120 mins by neutral comet assay; format: functional, cell-based
[7] = Ratio of prodrug conversion in human NHDF assessed as ALP-mediated WR-1065 formation at 75 mins to prodrug conversion in human MCF7 cells assessed as ALP-mediated WR-1065 formation at 75 mins; format: ADME, cell-based; conditions: mcf7, 1.25 h
[8] = test system: MCF7; assay: Induction of DNA damage in gamma irradiated human MCF7 cells assessed as median number of […]/53BP1 foci per nucleus at 4 mM preincubated for 15 mins followed by gamma irradiation measured after 60 mins by confocal fluorescence microscopic analysis relative to control
[9] = Ratio of prodrug conversion in human NHDF supernatants assessed as ALP-mediated WR-1065 formation at 75 mins to prodrug conversion in human MCF7 cell supernatants assessed as ALP-mediated WR-1065 formation at 75 mins; format: ADME, cell-based; conditions: mcf7, 1.25 h
[10] = Ratio of prodrug conversion in human NHDF supernatants assessed as ALP-mediated WR-1065 formation at 20 mins to prodrug conversion in human MCF7 cell supernatants assessed as ALP-mediated WR-1065 formation at 20 mins; format: ADME, cell-based; conditions: mcf7, 20 min
[11] = test system: NHDF; assay: Induction of DNA DSB repair in gamma irradiated human NHDF assessed as median number of […]/53BP1 foci per nucleus preincubated for 15 mins followed by gamma irradiation measured after 120 mins by confocal fluorescence microscopic analysis relative to control; format: functional, cell-based; how it was run: as §1
[12] = Prodrug conversion in human MCF7 cells assessed as ALP-mediated WR-1065 formation at 4 mM after 20 to 75 mins by LC-MS/MS analysis; format: ADME, cell-based; conditions: mcf7, 4000 µM
[13] = test system: NHDF; assay: Protection against DNA damage in gamma irradiated human NHDF assessed as decrease in double strand breakage of DNA at 4 mM preincubated for 15 mins followed by gamma irradiation measured after 5 mins by neutral comet assay; format: functional, cell-based
[14] = test system: NHDF; assay: Protection against DNA damage in gamma irradiated human NHDF assessed as decrease in median number of gammaH2AX/53BP1 foci per nucleus at 4 mM preincubated for 15 mins followed by gamma irradiation measured after 60 mins by confocal fluorescence microscopic analysis relative to control; format: functional; parameters: scale not given: the % may be the effect or the level left; how it was run: as §1
[15] = Prodrug conversion in human MCF7 cell supernatants assessed as ALP-mediated WR-1065 formation at 4 mM after 20 to 75 mins by LC-MS/MS analysis; format: ADME, cell-based; conditions: mcf7, 4000 µM
[16] = Ratio of prodrug conversion in human NHDF assessed as ALP-mediated WR-1065 formation at 20 mins to prodrug conversion in human MCF7 cells assessed as ALP-mediated WR-1065 formation at 20 mins; format: ADME, cell-based; conditions: mcf7, 20 min
[17] = test system: NHDF; assay: Protection against DNA damage in gamma irradiated human NHDF assessed as decrease in median number of gammaH2AX/53BP1 foci per nucleus at 4 mM preincubated for 15 mins followed by gamma irradiation measured after 5 mins by confocal fluorescence microscopic analysis relative to control; format: functional; parameters: scale not given: the % may be the effect or the level left; how it was run: as §1
[18] = test system: MCF7; assay: Decrease in median number of […]/53BP1 foci per nucleus in gamma irradiated human MCF7 cells at 4 mM preincubated for 15 mins followed by gamma irradiation measured after 60 mins by confocal fluorescence microscopic analysis relative to control; format: functional; parameters: scale not given: the % may be the effect or the level left
How it was run: (§2)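 Cells received 4 mM drug 15 min before 1 Gy γ-irradiation and were sampled at 5, 60 and 120 min post-irradiation. They were fixed in paraformaldehyde to keep nuclei in 3D and immunostained for γH2AX and 53BP1. Imaging used high-resolution confocal microscopy. A DSB was scored only where a γH2AX focus colocalized with 53BP1 and met a minimum size set separately for each time point. The read-out was median foci per nucleus against untreated irradiated cells.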

[19] = test system: MCF7; assay: Decrease in median number of […]/53BP1 foci per nucleus in gamma irradiated human MCF7 cells at 4 mM preincubated for 15 mins followed by gamma irradiation measured after 5 mins by confocal fluorescence microscopic analysis relative to control; format: functional; parameters: scale not given: the % may be the effect or the level left; how it was run: as §2
[20] = test system: MCF7; assay: Drug uptake in human MCF7 cells at 4 mM after 20 to 75 mins by LC-MS/MS analysis; format: ADME, cell-based; conditions: mcf7, 4000 µM
[21] = test system: NHDF; assay: Drug uptake in human NHDF at 4 mM after 20 to 75 mins by LC-MS/MS analysis; format: ADME, cell-based; conditions: 4000 µM
[22] = test system: NHDF; assay: Induction of DNA DSB repair in gamma irradiated human NHDF assessed as median number of […]/53BP1 foci per nucleus at 4 mM preincubated for 15 mins followed by gamma irradiation measured after 60 mins by confocal fluorescence microscopic analysis relative to control; format: functional; how it was run: as §2
[23] = test system: MCF7; assay: Induction of DNA damage in gamma irradiated human MCF7 cells assessed as increase in double strand breakage of DNA at 4 mM preincubated for 15 mins followed by gamma irradiation measured after 5 mins by neutral comet assay; format: functional, cell-based

Structure (SMILES): NCCCNCCSP(=O)(O)O [AMIFOSTINE]
- Drug metabolism [1]: metabolite_detected
- Activity [2]: Active
- Activity [3]: Active
- Activity [4]: 10%
- Activity [5]: 20.7%
- Activity [6]: Active
- Ratio [7]: 1.47
- Activity [8]: 137.5%
- Ratio [9]: 2.17
- Ratio [10]: 1.62
- Activity [11]: Active
- Drug metabolism [12]: metabolite_detected
- Activity [13]: Active
- Activity [14]: 61.9%
- Drug metabolism [15]: metabolite_detected
- Ratio [16]: 2.56
- Activity [17]: 75.8%

Structure (SMILES): NCCCNCCS [WR-1065]
- Activity [18]: 82.9%
- Activity [2]: Active
- Activity [19]: 75%
- Activity [6]: Active
- Drug uptake [20]: > 90%
- Activity [13]: Active
- Activity [14]: 50%
- Drug uptake [21]: > 90%
- Activity [22]: 17.7%
- Activity [17]: 65.2%
- Activity [23]: inactive
